Legend:
[1] = Causally related adverse events, phase Ia/Ib study in patients with solid tumors; assay type: in vivo, human
Outline: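 Expansion cohorts received nanosuspension at 100 mg once daily. The safety set was all patients given ≥1 dose, classified by the treatment actually received. Treatment was delayed or reduced for grade ≥3 or clinically significant nonhematologic toxicity.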

[2] = Dose-limiting toxicity and RP2D, phase Ia dose escalation; assay type: in vivo, human
Outline: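 Phase Ia used Bayesian logistic regression–guided escalation of the oral nanosuspension, with or without durvalumab; capsule cohorts took 75, 150 or 200 mg once daily. A DLT was non-disease-related toxicity before day 21 (monotherapy) or end of cycle 2 (combination), e.g. grade ≥4 neutropenia >7 days or grade ≥3 nonhematologic toxicity.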

[3] = healthy volunteers; ref [32]; cited from earlier work

SMILES: Cc1cc(-c2nnc(N)nc2-c2ccc(F)cc2)cc(Cl)n1 [AZD4635]
- Causally related AE grade ≥3: Arthralgia ([1]; Other Post-IO): 0 n (%)
- Causally related AE grade ≥3: Blood creatinine increased ([1]; Other Post-IO): 0 n (%)
- Causally related AE grade ≥3: CRP increased ([1]; Other Post-IO): 0 n (%)
- Causally related AE grade ≥3: Dermatitis psoriasiform ([1]; Other Post-IO): 0 n (%)
- Causally related AE grade ≥3: Diarrhea ([1]; Other Post-IO): 0 n (%)
- Causally related AE grade ≥3: Dizziness ([1]; Other Post-IO): 0 n (%)
- Causally related AE grade ≥3: Dyspnea ([1]; Other Post-IO): 1 (4.8) n (%)
- Causally related AE grade ≥3: Fatigue ([1]; Other Post-IO): 1 (4.8) n (%)
- Causally related AE grade ≥3: Headache ([1]; Other Post-IO): 0 n (%)
- Causally related AE grade ≥3: Hyperglycemia ([1]; Other Post-IO): 0 n (%)
- Causally related AE grade ≥3: Hypertension ([1]; Other Post-IO): 0 n (%)
- Causally related AE grade ≥3: Hypophosphatemia ([1]; Other Post-IO): 0 n (%)
- Causally related AE grade ≥3: Insomnia ([1]; Other Post-IO): 0 n (%)
- Causally related AE grade ≥3: Lipase increased ([1]; Other Post-IO): 0 n (%)
- Causally related AE grade ≥3: Lymphocyte count decreased ([1]; Other Post-IO): 1 (4.8) n (%)
- Causally related AE grade ≥3: Myositis ([1]; Other Post-IO): 0 n (%)
- Causally related AE grade ≥3: Nausea ([1]; Other Post-IO): 0 n (%)
- Causally related AE grade ≥3: Neutrophil count decreased ([1]; Other Post-IO): 0 n (%)
- Causally related AE grade ≥3: Obliterative bronchiolitis ([1]; Other Post-IO): 0 n (%)
- Causally related AE grade ≥3: Rash ([1]; Other Post-IO): 0 n (%)
- Causally related AE grade ≥3: Sudden death ([1]; Other Post-IO): 0 n (%)
- Causally related AE grade ≥3: Type I diabetes mellitus ([1]; Other Post-IO): 0 n (%)
- Causally related AE grade ≥3: Vomiting ([1]; Other Post-IO): 0 n (%)
- ≥Grade 3 causally related AE ([1]; Other Post-IO): 1 (4.8) n (%)
- Causally related AE grade ≥3: ALT increased ([1]; Total): 0 n (%)
- Causally related AE grade ≥3: Abdominal pain ([1]; Total): 2 (1.4) n (%)
- Causally related AE grade ≥3: Anemia ([1]; Total): 4 (2.7) n (%)
- Causally related AE grade ≥3: Arthralgia ([1]; Total): 1 (0.7) n (%)
- Causally related AE grade ≥3: Blood creatinine increased ([1]; Total): 0 n (%)
- Causally related AE grade ≥3: CRP increased ([1]; Total): 1 (0.7) n (%)
- Causally related AE grade ≥3: Dermatitis psoriasiform ([1]; Total): 0 n (%)
- Causally related AE grade ≥3: Diarrhea ([1]; Total): 1 (0.7) n (%)
- Causally related AE grade ≥3: Dizziness ([1]; Total): 0 n (%)
- Causally related AE grade ≥3: Dyspnea ([1]; Total): 1 (0.7) n (%)
- Causally related AE grade ≥3: Fatigue ([1]; Total): 6 (4.1) n (%)
- Causally related AE grade ≥3: Headache ([1]; Total): 1 (0.7) n (%)
- Causally related AE grade ≥3: Hyperglycemia ([1]; Total): 0 n (%)
- Causally related AE grade ≥3: Hypertension ([1]; Total): 2 (1.4) n (%)
- Causally related AE grade ≥3: Hypophosphatemia ([1]; Total): 0 n (%)
- Causally related AE grade ≥3: Insomnia ([1]; Total): 1 (0.7) n (%)
- Causally related AE grade ≥3: Lipase increased ([1]; Total): 0 n (%)
- Causally related AE grade ≥3: Lymphocyte count decreased ([1]; Total): 1 (0.7) n (%)
- Causally related AE grade ≥3: Myositis ([1]; Total): 0 n (%)
- Causally related AE grade ≥3: Nausea ([1]; Total): 1 (0.7) n (%)
- Causally related AE grade ≥3: Neutrophil count decreased ([1]; Total): 0 n (%)
- Causally related AE grade ≥3: Obliterative bronchiolitis ([1]; Total): 0 n (%)
- Causally related AE grade ≥3: Rash ([1]; Total): 0 n (%)
- Causally related AE grade ≥3: Sudden death ([1]; Total): 1 (0.7) n (%)
- Causally related AE grade ≥3: Type I diabetes mellitus ([1]; Total): 0 n (%)
- Causally related AE grade ≥3: Vomiting ([1]; Total): 2 (1.4) n (%)
- ≥Grade 3 causally related AE ([1]; Total): 19 (12.9) n (%)
- Treatment-related AEs of grade 3 or greater severity, patients ([1]; all tumor cohorts): 12.9%
- Causally related AE grade ≥3: ALT increased ([1]; mCRPC IO-naïve): 0 n (%)
- Causally related AE grade ≥3: Abdominal pain ([1]; mCRPC IO-naïve): 1 (1.5) n (%)
- Causally related AE grade ≥3: Anemia ([1]; mCRPC IO-naïve): 3 (4.6) n (%)
- Causally related AE grade ≥3: Arthralgia ([1]; mCRPC IO-naïve): 1 (1.5) n (%)
- Causally related AE grade ≥3: Blood creatinine increased ([1]; mCRPC IO-naïve): 0 n (%)
- Causally related AE grade ≥3: CRP increased ([1]; mCRPC IO-naïve): 1 (1.5) n (%)
- Causally related AE grade ≥3: Dermatitis psoriasiform ([1]; mCRPC IO-naïve): 0 n (%)
- Causally related AE grade ≥3: Diarrhea ([1]; mCRPC IO-naïve): 0 n (%)
- Causally related AE grade ≥3: Dizziness ([1]; mCRPC IO-naïve): 0 n (%)
- Causally related AE grade ≥3: Dyspnea ([1]; mCRPC IO-naïve): 0 n (%)
- Causally related AE grade ≥3: Fatigue ([1]; mCRPC IO-naïve): 1 (1.5) n (%)
- Causally related AE grade ≥3: Headache ([1]; mCRPC IO-naïve): 1 (1.5) n (%)
- Causally related AE grade ≥3: Hyperglycemia ([1]; mCRPC IO-naïve): 0 n (%)
- Causally related AE grade ≥3: Hypertension ([1]; mCRPC IO-naïve): 0 n (%)
- Causally related AE grade ≥3: Hypophosphatemia ([1]; mCRPC IO-naïve): 0 n (%)
- Causally related AE grade ≥3: Insomnia ([1]; mCRPC IO-naïve): 1 (1.5) n (%)
- Causally related AE grade ≥3: Lipase increased ([1]; mCRPC IO-naïve): 0 n (%)
- Causally related AE grade ≥3: Lymphocyte count decreased ([1]; mCRPC IO-naïve): 0 n (%)
- Causally related AE grade ≥3: Myositis ([1]; mCRPC IO-naïve): 0 n (%)
- Causally related AE grade ≥3: Nausea ([1]; mCRPC IO-naïve): 1 (1.5) n (%)
- Causally related AE grade ≥3: Neutrophil count decreased ([1]; mCRPC IO-naïve): 0 n (%)
- Causally related AE grade ≥3: Obliterative bronchiolitis ([1]; mCRPC IO-naïve): 0 n (%)
- Causally related AE grade ≥3: Rash ([1]; mCRPC IO-naïve): 0 n (%)
- Causally related AE grade ≥3: Sudden death ([1]; mCRPC IO-naïve): 0 n (%)
- Causally related AE grade ≥3: Type I diabetes mellitus ([1]; mCRPC IO-naïve): 0 n (%)
- Causally related AE grade ≥3: Vomiting ([1]; mCRPC IO-naïve): 1 (1.5) n (%)
- ≥Grade 3 causally related AE ([1]; mCRPC IO-naïve): 9 (13.8) n (%)
- Tolerability ([1]; monotherapy and in combination with durvalumab, all patients): well tolerated
- DLTs ([2]; capsule formulation, doses of up to 200 mg): no DLTs
- Patients with a DLT ([2]; phase Ia, nanosuspension monotherapy 75 mg or 100 mg once daily): No patients
- Patients with DLTs ([2]; phase Ia, nanosuspension monotherapy 125 mg twice daily, out of 3 patients): 2
- AUC of capsule formulation compared with nanosuspension, higher by [3]: ~10%
- Cmax of capsule formulation compared with nanosuspension, higher by [3]: approximately 27%

— paper PMC9660540 (Clinical Cancer Research, 2022)
